{"source": "paper PMC11815446", "about": "(Open Heart, 2025)", "key": {"[1]": {"details": "two-step process in the liver; ref 8 9; cited from earlier work"}, "CYP2C19": {"system": "CYP2C19", "details": "ref 8 9; cited from earlier work"}, "[2]": {"assay": "Safety assessment, treatment emergent adverse events", "assay_type": "in vivo, human", "details": "A n=40, B n=39", "how_it_was_run": "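Healthy Indian adults (18–45 y, BMI 18.50–29.90 kg/m²) were CYP2C19-genotyped at two laboratories as *1/*1 or *2/*2. Randomised two-period crossover: loading dose day 1, then once-daily maintenance doses days 2–6, with a washout of at least 14 days. The investigator recorded adverse events throughout the study, along with PT/PTT, vital signs, ECGs, haematology, blood chemistry, urinalysis and physical examinations.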"}, "[3]": {"system": "ADP-induced platelet aggregation", "assay": "ADP-induced platelet aggregation in whole blood, impedance aggregometry", "assay_type": "in vivo, human", "details": "for mean %inhibition of platelet aggregation: all subjects"}}, "note": "Where a name gives a salt, the structure may show the parent alone."}
{"compound": "COC(=O)[C@H](c1ccccc1Cl)N1CCc2sccc2C1", "note": "[Clopidogrel, Hydrogen sulfate;hydron;methyl (2S)-2-(2-chlorophenyl)-2-(6,7-dihydro-4H-thieno[3,2-c]pyridin-5-yl)acetate]", "values": [{"measurement": "share of the drug converted to the active metabolite H4", "setting": "[1]", "value": 15, "unit": "%"}, {"measurement": "contribution of CYP2C19 to the first metabolic step (Step 1)", "setting": "CYP2C19", "value": 45, "unit": "%"}, {"measurement": "Treatment emergent adverse events: Anxiety", "setting": "[2]", "value": "00.0 (00.0) n (%) E"}, {"measurement": "Treatment emergent adverse events: Cough", "setting": "[2]", "value": "00.0 (00.0) n (%) E"}, {"measurement": "Treatment emergent adverse events: Psychiatric disorders", "setting": "[2]", "value": "00.0 (00.0) n (%) E"}, {"measurement": "Treatment emergent adverse events: Respiratory, thoracic and mediastinal disorders", "setting": "[2]", "value": "00.0 (00.0) n (%) E"}, {"measurement": "mean %inhibition of platelet aggregation", "setting": "[3]; 6 hours postdose (loading dose: AT-10 40 mg, clopidogrel 300 mg)", "value": 18.53, "unit": "%"}, {"measurement": "mean %inhibition of platelet aggregation", "setting": "[3]; 6 hours postdose on day 6 (maintenance dose: AT-10 10 mg, clopidogrel 75 mg)", "value": 51.19, "unit": "%"}, {"measurement": "time at which inhibition of ADP-induced platelet aggregation reaches the peak", "setting": "[3]; postdose", "value": "around 6 hours"}]}
